Bioassay records as filed in PubChem.
Sampled rows, rich in hits. Any-hit rate of the full collection: about 2.1%.
CHRM5 antagonist: human M5 muscarinic receptor antagonists, primary screen, CHO cells, Fluo-8 calcium fluorescence; inhibition, % at 3 µM; 360,000 tested, 0.59% active; Muscarinic acetylcholine receptor M5 (Homo sapiens), P08912; CHO-hM5 cells, ACh EC80;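 active = inhibition above a per-plate cutoff, the mean of that plate's test compounds plus 3 SD, cut at about 27% in these data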;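 note: 0% = acetylcholine EC80 with DMSO and 100% = DMSO without agonist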
Target sequence (P08912 whole entry, looked up): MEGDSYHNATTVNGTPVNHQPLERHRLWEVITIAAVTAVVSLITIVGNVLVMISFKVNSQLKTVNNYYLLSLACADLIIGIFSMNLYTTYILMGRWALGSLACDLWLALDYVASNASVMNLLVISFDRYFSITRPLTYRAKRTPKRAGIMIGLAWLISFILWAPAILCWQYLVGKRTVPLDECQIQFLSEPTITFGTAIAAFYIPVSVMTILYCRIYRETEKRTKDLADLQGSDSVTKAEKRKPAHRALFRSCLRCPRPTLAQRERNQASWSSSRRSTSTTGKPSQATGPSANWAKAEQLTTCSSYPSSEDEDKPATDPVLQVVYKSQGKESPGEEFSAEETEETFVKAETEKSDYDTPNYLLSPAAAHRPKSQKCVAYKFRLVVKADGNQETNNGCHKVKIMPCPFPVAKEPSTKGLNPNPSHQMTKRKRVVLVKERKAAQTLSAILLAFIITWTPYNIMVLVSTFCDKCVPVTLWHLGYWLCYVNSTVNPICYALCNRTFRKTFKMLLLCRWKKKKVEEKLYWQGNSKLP
M1 ag: human M1 muscarinic receptor agonists, primary screen, Fluo-8 calcium fluorescence, CHO-K1 cells, HTS; Muscarinic acetylcholine receptor M1 (Homo sapiens), P11229; CHO-K1 hM1, agonist mode; 0% DMSO, 100% acetylcholine EC100; activation, % at 3 µM; 360,000 tested, 0.33% active; AID 588814, 2011;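 active = activation above the run's mean compound activation plus 3 SD, cut at about 16% in these data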;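 note: peak over basal fluorescence ratio within a 140 s kinetic read after compound addition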
M5 ag: human M5 muscarinic receptor agonists, primary screen, CHO-K1 cells, Fluo-8 calcium fluorescence. CHO-K1 hM5 cells; 0% DMSO wells, 100% maximal acetylcholine response. AID 624037, 2012. 360,000 tested, 0.19% active. activation, % at 3 µM;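 active = activation above the run's mean over test compounds plus 3 SD, cut at about 23% in these data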;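 note: signal is peak over basal fluorescence ratio across the kinetic read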
CHRM1 PAM: human M1 muscarinic receptor positive allosteric modulators, primary screen, CHO-K1 cells, Fluo-8 calcium fluorescence, 1536-well; AID 588819, 2011; CHO-K1 hM1, ACh EC20; 0% = ACh EC20, 100% = maximal ACh; activation, % at 3 µM; 360,000 tested, 0.088% active; in the data active = activation above about 19%, passing the limit was not always enough
M5 PAM: human M5 muscarinic receptor positive allosteric modulators, primary screen, CHO-K1 cells, Fluo-8 calcium fluorescence. AID 624038, 2012. activation, % at 3 µM. CHO-K1 hM5, ACh EC20 PAM; 0% = ACh EC20, 100% = ACh EC100. Muscarinic acetylcholine receptor M5 (Homo sapiens), P08912. 360,000 tested, 0.3% active;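 active = activation above the run cutoff, the mean activation of all test compounds plus 3 SD, cut at about 18% in these data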
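Probe or stimulus: acetylcholine, EC20 level; Assay system: human M5 receptor in CHO-K1 cells; Schedule: compound preincubation 140 s before EC20 acetylcholine addition; Technique: intracellular calcium via Fluo-8 fluorescence; Dosing: single-point, 3 µM nominal; Read-out basis: percent activation from peak-over-basal fluorescence ratio, scaled EC20-to-EC100 acetylcholine; Repeats: one well per compound, no replicates.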
M1 antag: human M1 muscarinic receptor antagonists, primary screen, CHO-K1 cells, Fluo-8 calcium fluorescence, 1536-well. Muscarinic acetylcholine receptor M1 (Homo sapiens), P11229. CHO-K1 hM1, ACh EC80 antagonist. inhibition, % at 3 µM. 360,000 tested, 1.3% active;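 active = percent inhibition above its own plate's cutoff, namely the mean of that plate's compound wells plus 3 SD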;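 note: peak over basal fluorescence ratio during 140 s after agonist addition; 0% = ACh EC80 plus DMSO and 100% = DMSO alone without agonist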
Numbers without * were called inactive.

For O=C1c2ccccc2NC2(CCCC2)N1N=C1CCCC1 the results were CHRM5 antagonist 4, M1 ag -3, M5 ag -1, CHRM1 PAM -3, M5 PAM 5 and M1 antag 4.
CCOC(=O)c1cnc2ccc(OCC)cc2c1N1CCN(c2ccccc2OC)CC1 was read as CHRM5 antagonist 17, M1 ag -1, M5 ag -4, CHRM1 PAM -12, M5 PAM -23 and M1 antag 34*.
`O=C(Nc1ccc(N2CCOCC2)c(S(=O)(=O)Nc2ccccc2Cl)c1)c1ccccc1` gave CHRM5 antagonist 13, M1 ag -7, M5 ag -5, CHRM1 PAM -9, M5 PAM -24 and M1 antag 13.
COc1ccc(N2C(=O)c3ccc(C(=O)Nc4ccccc4O)cc3C2=O)cc1 was read as CHRM5 antagonist 20, M1 ag 3, M5 ag 2, CHRM1 PAM 14, M5 PAM -3 and M1 antag -9.
For CC(NC(=O)C1CCN(S(=O)(=O)c2cc([N+](=O)[O-])ccc2Cl)CC1)c1ccccc1 (configuration not stated) the results were CHRM5 antagonist -6, M1 ag -4, M5 ag -1, CHRM1 PAM 3, M5 PAM 4 and M1 antag 3.
For CN(CCCC(=O)NCc1ccccc1)S(=O)(=O)c1ccc([N+](=O)[O-])cc1 the results were CHRM5 antagonist 4, M1 ag -4, M5 ag 1, CHRM1 PAM -3, M5 PAM -5 and M1 antag 1.
`O=C(Cn1c(CO)nc2ccccc21)Nc1ccccc1Cl` gave CHRM5 antagonist 8, M1 ag -2, M5 ag 0, CHRM1 PAM 3, M5 PAM 1 and M1 antag -9.
For COc1ccccc1COc1cccn2c(N(C)C(=O)CCC3CCCC3)c(C)nc12 the results were CHRM5 antagonist 3, M1 ag -7, M5 ag -3, CHRM1 PAM -27, M5 PAM -9 and M1 antag 25.
For CN(c1ccc(C(=O)O)cc1)S(=O)(=O)c1ccccc1 the results were CHRM5 antagonist 2, M1 ag -3, M5 ag 1, CHRM1 PAM 7, M5 PAM -2 and M1 antag -9.
For COc1cccc(NC(=O)c2ccc(N3C(=O)C4CCC(C)CC4C3=O)cc2)c1 (configuration not stated) the results were CHRM5 antagonist 29*, M1 ag 0, M5 ag -1, CHRM1 PAM -1, M5 PAM -13 and M1 antag 5.
`O=C(OCCN1CCCC1)C1(c2ccccc2)CCCC1` gave CHRM5 antagonist 99*, M1 ag -5, M5 ag -8, CHRM1 PAM -23, M5 PAM -23 and M1 antag 99*.
Screening Clc1cccc(Cl)c1/C=N/Nc1c(Cl)cncc1Cl returned CHRM5 antagonist -15, M1 ag -1, M5 ag 5, CHRM1 PAM 11, M5 PAM 28* and M1 antag -9.
For COc1ccc(-c2csc3nc(-c4ccccc4F)oc(=O)c23)cc1 the results were CHRM5 antagonist 13, M1 ag -1, M5 ag 3, CHRM1 PAM -2, M5 PAM 1 and M1 antag 12.
For O=C(C[n+]1cc(-c2ccc(Cl)cc2)n2c1CCC2)N1c2ccccc2Sc2ccccc21 the results were CHRM5 antagonist 99*, M1 ag -8, M5 ag -10, CHRM1 PAM -26, M5 PAM -18 and M1 antag 97*.
